Compound activity from PubChem.
Arrestin-AP2 inh: inhibitors of beta-arrestin/AP2 binding, primary screen, biochemical, GPCR trafficking, flow cytometry; beta-arrestin 1 C-terminal peptide binding to AP2 beta2-adaptin appendage (human); FITC-arrestin peptide / GST-AP2 beads; AP2 beta2 appendage carries R879A mutation; inhibition, % at 10 µM; 0.31% of 340,000 active; AID 504490, 2011;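 active = inhibition above a set limit, near 3 SD of compounds lacking own fluorescence, cut at about 54% in these data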;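 note: plate controls were DMSO wells for no effect and 5 µM unlabelled arrestin peptide for full effect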
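test system = AP2 appendage R879A on GSH beads | buffer or medium = PBS plus Tween 20 (0.05%) and BSA (0.1%) | incubation = 12 min plus 1 h, RT | detection = bead flow cytometry, FITC channel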
Tn7 DDE FP: inhibitors of Tn7 peptide binding to fibrin DD(E), primary screen, biochemical, fluorescence polarization, human fibrin, Tn7 probe; inhibition, % at 8.3 µM; 0.13% of 370,000 active; Fibrinogen beta chain (Homo sapiens), P02675; FP displacement of FITC-Tn7 peptide from fibrin DD(E); 0% = median of compound wells per plate;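 active = inhibition above the mean of compounds falling within the control limits plus 3 SD of them, cut at about 14% in these data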;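 note: 0% = plate median of compound wells and 100% = 10 µM Aha-Tn7 peptide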
Target sequence (P02675 whole entry, looked up): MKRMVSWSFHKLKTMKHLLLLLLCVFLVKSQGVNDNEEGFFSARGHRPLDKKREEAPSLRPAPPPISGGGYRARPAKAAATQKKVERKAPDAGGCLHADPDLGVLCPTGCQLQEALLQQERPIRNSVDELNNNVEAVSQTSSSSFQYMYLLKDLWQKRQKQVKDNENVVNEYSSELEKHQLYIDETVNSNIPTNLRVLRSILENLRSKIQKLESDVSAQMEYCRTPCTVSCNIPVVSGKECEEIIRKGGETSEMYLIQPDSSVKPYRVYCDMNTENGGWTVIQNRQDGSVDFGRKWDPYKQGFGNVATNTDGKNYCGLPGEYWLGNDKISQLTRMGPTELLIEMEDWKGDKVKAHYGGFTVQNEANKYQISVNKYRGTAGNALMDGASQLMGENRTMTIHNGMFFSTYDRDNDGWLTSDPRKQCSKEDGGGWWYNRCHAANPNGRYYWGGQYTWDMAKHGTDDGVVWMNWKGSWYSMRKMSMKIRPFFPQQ
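Assay system: human fibrin DD(E) protein / Input: 2 µM fibrin DD(E) / Benchmarks: high control of 10 µM Aha-Tn7 peptide / Measured by: fluorescence polarization of the labelled Tn7 tracer / Medium: Tris buffer with calcium and detergent, pH 7.8 / Timing: 10 min compound pre-incubation, 3 h probe incubation at room temperature / Repeats: one replicate per compound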
CAL PDZ FP-1: CAL PDZ peptide-binding inhibitors, primary screen, biochemical, fluorescence polarization, Cer-tagged CAL PDZ, HTS; 0.02% of 330,000 active; purified CAL PDZ, TMR-peptide fluorescence polarization, 1 h; Golgi-associated PDZ and coiled-coil motif-containing protein (Homo sapiens), Q9HD26; inhibition, % at 20 µM;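 active = highest replicate inhibition of at least 40%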;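 note: plate controls were DMSO neutral control wells for no effect and unlabeled competitor peptide control wells for full effect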
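Material: tagged CAL PDZ domain; buffer or medium: 25 mM sodium phosphate pH 7.4, 150 mM NaCl, TCEP, IgG, Thesit; compound dosing: single point, 20 µM; schedule: 1 h incubation at room temperature before polarization reading; measured by: FP readout, S and P plane fluorescence; read-out basis: percent inhibition from loss of millipolarization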
CAL PDZ FP-2: untagged CAL PDZ binding inhibitors, primary screen, biochemical, fluorescence polarization, HTS; inhibition, % at 24.9 µM; AID 602252, 2012; 0.92% of 300,000 active; purified CAL PDZ, TMR-peptide fluorescence polarization, 1 h;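 active = mean inhibition of at least 30% with at least half of replicates also reaching 30%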;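 note: 0% = DMSO neutral control and 100% = excess unlabeled competitor peptide PRC23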
DDE Tn6 FP inh: inhibitors of Tn6 peptide binding to fibrin DD(E), primary screen, biochemical, fluorescence polarization, human fibrin, Tn6 probe; Fibrin DD(E) TRITC-Tn6 fluorescence polarization displacement; inhibition, % at 8.3 µM; 0.21% of 370,000 active;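 active = inhibition above a per-campaign cutoff: mean of compounds within control limits plus 3 SD, cut at about 15% in these data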;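 note: 0% = median of all compound wells on the plate and 100% = blocking peptide control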
Tn6 DDE ctr: DD(E)-Tn6 binding inhibition, counter-screen; shares compounds with DDE Tn6 FP inh; Fibrin DD(E), TRITC-Tn6 fluorescence polarization displacement; 0% = median of compound wells, not DMSO; inhibition, % at 8.3 µM; 2% of 680 active;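 active = inhibition above the mean of test compounds lying between the control limits plus 3 SD of those, cut at about 14% in these data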;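 note: 0% = median of compound wells and 100% = wells with Aha-Tn7 blocking peptide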
DDE Tn6 confirm: inhibitors of Tn6 peptide binding to fibrin DD(E), confirmation, biochemical, fluorescence polarization, human fibrin, Tn6 probe; shares compounds with DDE Tn6 FP inh; FP displacement of TRITC-Tn6 peptide from DD(E); 0% = per-plate median of test wells; inhibition, % at 8.3 µM; 10% of 680 active;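 active = inhibition above the mean of compounds lying within the control limits plus 3 SD, cut at about 16% in these data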;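 note: 100% = high control wells holding a competing inhibitor peptide at 10 µM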
* = called active by the depositor; . = not tested or not shown. An excerpt weighted towards active compounds, which were near 1.4% of everything screened.

SMILES	Arrestin-AP2 inh	Tn7 DDE FP	CAL PDZ FP-1	CAL PDZ FP-2	DDE Tn6 FP inh	Tn6 DDE ctr	DDE Tn6 confirm
O=C(O)c1ccccc1Sc1c([N+](=O)[O-])cc(C(F)(F)F)cc1[N+](=O)[O-]	-6	12	0	-6	35*	0	0
COC(=O)[C@]12C=CCN1[C@H](c1ccc(C(F)(F)F)cc1)c1c(c3ccccc3n1S(=O)(=O)c1ccc(C)cc1)C2	.	-9	.	.	17*	2	4
O=C(CCCCCN1C(=O)c2ccccc2C1=O)Nc1ccccc1	8	2	-1	-6	-2	.	.
COC(=O)[C@H](C(C)C)N1CCc2nnn(CC3CCCCC3)c2-c2cc(F)ccc2S1(=O)=O	.	7	.	.	7	.	.
CCCCNC(=O)C[C@H]1C[C@@]2(C(=O)OC)C(=C[C@H](C3CCCC3)O[C@@H]2C)N(CCC2=CCCCC2)C1=O	.	1	.	.	9	.	.
CC(C)c1ccc(N2C(=O)/C(=C/N(C)C)SC2=S)cc1	9	5	-4	-17	43*	-7	4
COc1ccc(-c2nc(-c3ccccn3)nc(N3CCN(C)CC3)c2C#N)cc1	-19	2	-1	-1	17*	5	0
CN(C)c1cccc(-c2cnc(N3CCC(C(N)=O)CC3)s2)c1	.	1	.	.	-6	.	.
CC(=O)c1cccc(OCc2cc(C(=O)N3C[C@@H](C)O[C@@H](C)C3)no2)c1	-4	3	1	5	20*	8	3
Cc1ccsc1CCNC(=O)C1CCC(=O)N(CCc2cccc(F)c2)C1 (stereo not given)	-2	-2	-1	.	-4	.	.
N#CCCCSc1nnc(Cc2ccc3c(c2)OCO3)o1	1	-5	-5	-1	18*	4	-5
CC(=O)Oc1cccc2c1C(=O)c1c(OC(C)=O)cc(C(=O)O)cc1C2=O	3	8	0	-6	16*	5	2
O=C(NCc1ccc(Cl)cc1)C1C2C=CC3(CN(Cc4ccccc4)C(=O)C13)O2 (stereo not given)	.	-4	.	.	2	.	.
O=C(Nc1ccc(S(=O)(=O)N2CCCCC2)cc1)C1CCCN(C(=O)c2ccc(Cl)cc2)C1 (stereo not given)	4	2	-5	-16	7	.	.
Clc1cc(Cl)c2nc(N3CCOCC3)sc2c1	2	13	-2	1	2	.	.
O=C(O)Cn1cc(/C=C2/SC(=O)N(CC(=O)N3CCCCCC3)C2=O)c2ccccc21	.	1	.	.	15*	2	-1
Nc1c(SCCC(=O)O)ccc2c1C(=O)c1ccccc1C2=O	12	2	1	13	50*	6	27*
O=C(OC12CCCN(C1)/C(=C/c1cccnc1)C2)c1ccco1 (stereo not given)	.	1	.	.	-9	.	.
O=c1cc(-c2ccccc2)oc2cc(O)ccc12	5	-1	0	0	-1	.	.
CCCCNc1c(-c2ccccn2)nc2nc(C)cc(C)n12	.	-3	.	.	2	.	.
Nc1nc(Nc2cccc(Cl)c2)nc(NCCO)c1[N+](=O)[O-]	5	6	-2	.	-11	.	.
CCOc1ccc(CCNC(=O)c2cc3sc(Cl)cc3n2C)cc1OCC	14	5	-1	1	34*	8	4
COc1ccc(Cl)cc1NC(=O)COC(=O)CCNC(C)=O	6	6	1	-1	17*	9	5
O=C(NCc1ccccc1OC(F)(F)F)C1CCC(=O)N(Cc2cccc(F)c2)C1 (stereo not given)	-14	-2	-1	-5	4	.	.
COc1ccc(CNC(=O)C[C@H]2C[C@H](C(=O)N3CCOCC3)[C@@]3(CCC4CCCC4)c4[nH]c5cc(-c6ccco6)ccc5c4CCN3C2=O)cc1OC	-8	6	-1	-2	16*	7	3
SMILES	Arrestin-AP2 inh	Tn7 DDE FP	CAL PDZ FP-1	CAL PDZ FP-2	DDE Tn6 FP inh	Tn6 DDE ctr	DDE Tn6 confirm
CCNC(=O)N(C)[C@H]1C[C@H]2c3[nH]c4c(-c5ccccc5)cccc4c3CCN2C(=O)[C@H]1[C@H](C)O	.	0	.	.	-5	.	.
Cc1cc(C)cc(NC(=S)N2CCN(S(C)(=O)=O)CC2)c1	-5	6	-1	-2	16*	0	0
Cc1cccnc1C(NC(=O)C1CCN(CCOc2ccc(Cl)cc2Cl)CC1)c1ccc(Cl)cc1 (stereo not given)	.	-1	.	.	16*	7	0
Cc1nnc2sc(-c3cccc4ccccc34)nn12	4	-1	-3	-4	17*	-7	-10
CN(C)CCN(C(=O)c1ccc(Br)s1)c1nc2cc3c(cc2s1)OCCO3	34	4	-1	-3	4	.	.
Cc1ccc(OCCOc2c(Cl)cc(Cl)cc2Cl)c([N+](=O)[O-])n1	.	-1	.	.	-4	.	.
CCc1cc(=O)oc2c3c(cc(OCC(=O)NCCCn4ccnc4)c12)OC(C)(C)CC3	-5	3	-1	-4	15*	-1	-2
CN(C)c1ccc(/C=C/C=C2/SC(=S)N(c3ccccc3)C2=O)cc1	41	-2	-6	1	31*	7	59*
CCCCCCSc1cccc(-c2nc3ccc(C)cn3c2NCc2ccccc2)c1	0	4	0	-3	16*	10	6
CCN(CC)c1ccc(/C=C/c2cc(-c3ccccc3)c3ccccc3n2)cc1	-33	0	0	-4	17*	-11	-8
CCc1nc2ccc(C(=O)NCCc3ccc(OC)c(OC)c3)cc2nc1CC	-4	0	-4	-5	1	.	.
C=CCN1C(=O)[C@H](CC(=O)N2CCCC2)[C@@]2(C(=O)OCC)CCCC=C12	.	-1	.	.	-1	.	.
COc1ccc(Nc2c(-c3ccc(F)cc3)nc3nc(C)cc(C)n23)cc1	.	8	.	.	17*	-1	-7
